High-throughput results: PubChem, The Scripps Research Institute Molecular Screening Center
TAAR1 antagonist: antagonists of human TAAR1. CHO RD-HGA16 TAAR1, Fluo-8 calcium fluorescence, antagonist. inhibition, % at 3 µM. 360,000 tested, 1.5% active. AID 624466;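 active means inhibition above a per-plate cutoff, the mean inhibition of test compounds on that plate plus 3 SD, cut at about 49% in these data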;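 further: 0% = DMSO plus EC80 beta-PEA response and 100% = DMSO alone without agonist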
Target sequence (Q96RJ0 whole entry, looked up): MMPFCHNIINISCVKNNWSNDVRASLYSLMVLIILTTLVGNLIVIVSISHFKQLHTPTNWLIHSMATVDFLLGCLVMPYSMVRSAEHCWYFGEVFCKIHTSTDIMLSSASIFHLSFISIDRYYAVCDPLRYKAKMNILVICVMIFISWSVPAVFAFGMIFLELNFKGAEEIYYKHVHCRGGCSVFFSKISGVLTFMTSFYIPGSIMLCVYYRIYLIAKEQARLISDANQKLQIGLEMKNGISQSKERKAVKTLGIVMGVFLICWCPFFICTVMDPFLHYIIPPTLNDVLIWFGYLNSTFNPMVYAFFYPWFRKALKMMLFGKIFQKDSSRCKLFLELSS
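Material: RD-HGA16 CHO cells with stable hTAAR1 and Gα16; Dosing: single nominal final test compound concentration of 3 µM; Schedule: seeding 17-24 h prior, 75-min 37 °C, 30-min RT dye loading; Detection: kinetic Fluo-8 calcium fluorescence measurement; Measure: % inhibition from peak post-agonist over basal fluorescence ratio; Benchmarks: vehicle and agonist controls.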
OX1R antag-1: antagonists of human orexin 1 receptor (OX1R); O43613; inhibition, % at 6.6 µM; AID 485270; OX1R-expressing cells, FRET antagonist read-out; 330,000 tested, 1.8% active; in the data active means inhibition mostly above about 38%, no sharp cut-off; inactive means mostly below about 40%;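 further: 0% = agonist challenge alone and 100% = reference antagonist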
Target sequence (O43613 whole entry, looked up): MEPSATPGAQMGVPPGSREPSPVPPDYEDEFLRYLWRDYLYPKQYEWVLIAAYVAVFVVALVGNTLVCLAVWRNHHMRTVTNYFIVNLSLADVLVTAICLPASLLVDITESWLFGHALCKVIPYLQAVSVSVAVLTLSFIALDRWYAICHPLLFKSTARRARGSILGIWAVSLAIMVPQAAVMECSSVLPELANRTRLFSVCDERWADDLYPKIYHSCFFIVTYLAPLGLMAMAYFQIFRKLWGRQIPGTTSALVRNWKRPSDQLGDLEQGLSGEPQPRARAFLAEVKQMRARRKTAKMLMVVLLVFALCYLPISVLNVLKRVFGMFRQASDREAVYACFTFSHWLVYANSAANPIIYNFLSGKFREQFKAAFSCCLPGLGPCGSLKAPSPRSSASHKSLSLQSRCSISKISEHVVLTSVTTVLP
OX1R antag-2: antagonists of human orexin 1 receptor; O43613; CHO/OX1R cells, Fluo-8 calcium fluorescence, orexin A; inhibition, % at 5 µM; 330,000 tested, 0.43% active; AID 434989;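 active means inhibition above its plate's threshold, mean inhibition of all tested compounds on the plate plus 3 SD, cut at about 37% in these data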;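 further: 0% = orexin A challenge wells and 100% = SB-334867-A antagonist wells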
GPR7 antagonist: antagonists of human GPR7 (neuropeptides B/W receptor 1); GPR7-expressing cells, fluorescence antagonist assay; P48145; inhibition, % at 4.4 µM; 290,000 tested, 1.1% active; in the data active means inhibition above about 16%, passing the limit was not always enough;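 further: cells stimulated with the agonist NPW; 0% = agonist with vehicle and 100% = vehicle without agonist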
TAAR1 agonist: agonists of human TAAR1 | activation, % at 3 µM | 360,000 tested, 0.99% active | AID 624467 | Q96RJ0 | CHO RD-HGA16 TAAR1, Fluo-8 calcium fluorescence; vehicle wells 0%, saturating PEA agonist 100%;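 active means activation above the mean activation of all test compounds in the run plus 3 SD, cut at about 38% in these data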
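Repeats: no replicates (n 1) | Material: CHO-derived RD-HGA16 cells with stable Gα16 and human TAAR1 | Technique: Kinetic Fluo-8 calcium fluorescence | Schedule: 17-24 h seeding, 75 min 37 °C dye, 30 min RT | Evaluation: % activation from peak over basal fluorescence ratio, DMSO-to-PEA scaled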
CHO parental Ca: signal in parental CHO cells, OX1R antagonist counter-screen; inhibition, % at 5.6 µM; AID 463079; 330,000 tested, 0.63% active; parental CHO-K1, ATP-induced calcium, Fluo-8 fluorescence;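 active means inhibition above that plate's mean sample inhibition plus 3 SD, cut at about 26% in these data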;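 further: 0% = ATP-challenged DMSO wells and 100% = DMSO wells without ATP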
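Assay system: parental CHO cells; Read-out basis: percent inhibition of ATP-evoked calcium rise, normalized to controls; Benchmarks: ATP and no-ATP DMSO wells; Compound dosing: single nominal dose of 5.6 µM per compound; Signal: Fluo-8 calcium dye fluorescence; Also added: ATP as calcium-mobilizing challenge; Repeats: singlicate.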
TAAR1 ag confirm: human TAAR1 agonism, confirmed; shares compounds with TAAR1 agonist; activation, % at 3 µM; 2,400 tested, 82% active; CHO RD-HGA16 TAAR1, Fluo-8 calcium fluorescence; scaled: DMSO 0%, maximal phenethylamine 100%;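 active means activation above a cutoff set at the run's mean compound activation plus 3 SD, cut at about 39% in these data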
Ga16 nonsel ag: counter-screen for TAAR1 agonists: nonselective agonists in parental cells; shares compounds with TAAR1 agonist; AID 651787; activation, % at 3 µM; 2,400 tested, 50% active; CHO-Ga16 parental, Fluo-8 calcium fluorescence; normalized to maximal ATP response, DMSO zero;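 active means activation above the run cutoff, the mean activation over all tested wells plus 3 SD, cut at about 12% in these data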;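 further: 0% = DMSO wells and 100% = maximal ATP response on the peak over basal ratio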
TAAR1 desensitize: TAAR1 response desensitization, agonist counter-screen; 2,400 tested, 46% active; inhibition, % at 3 µM; CHO RD-HGA16 hTAAR1, Fluo-8 calcium, beta-PEA response inhibition; AID 651951; shares compounds with TAAR1 agonist;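 active means inhibition above the run cutoff, the mean inhibition of all test compounds plus 3 SD, cut at about 49% in these data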;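 further: beta-PEA stimulus applied at its EC80; loss of beta-PEA calcium signal after compound pretreatment read as receptor desensitization; 0% = DMSO with beta-PEA at EC80 and 100% = DMSO alone without agonist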
Ga16 antag count: nonselective Ga16 antagonism, counter-screen | shares compounds with TAAR1 agonist | CHO-Ga16 ATP-induced calcium, Fluo-8 fluorescence | inhibition, % at 3 µM | 2,400 tested, 39% active | AID 651952;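 active means inhibition above the plate's mean compound inhibition plus 3 SD, computed per plate, cut at about 22% in these data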;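 further: 0% = EC80 ATP with DMSO and 100% = DMSO wells without ATP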
An asterisk follows results filed as active; · = no result given. Hits are enriched below; roughly 4.6% of the tested compounds scored in any of these assays.

SMILES	TAAR1 antagonist	OX1R antag-1	OX1R antag-2	GPR7 antagonist	TAAR1 agonist	CHO parental Ca	TAAR1 ag confirm	Ga16 nonsel ag	TAAR1 desensitize	Ga16 antag count
CCCNC(=O)C1(C)CCCN(Cc2ccccc2C#N)C1 (stereo not drawn)	11	·	·	·	0	·	·	·	·	·
O=C(NCCc1ccccc1)c1ccc(=O)oc1	8	25	-8	-1	61*	0	67*	14*	12	4
Cc1ccc(N(CC(=O)NC(C)c2ccccc2)S(=O)(=O)c2c(C)n[nH]c2C)cc1 (stereo not drawn)	-16	31	-20	-8	3	-26	·	·	·	·
CCN=C1NC(c2ccc(Cl)cc2)C(C(=O)OC)=C(C)N1Cc1cccc(C(F)(F)F)c1 (stereo not drawn)	74*	·	·	·	56*	·	65*	35*	82*	59*
C/C(=N\NC(=O)Cc1ccc(Cl)c(Cl)c1)c1cccnc1	-16	·	·	2	1	·	·	·	·	·
O=C(NCCc1ccccc1)C(=O)NCC1CCCN1S(=O)(=O)c1ccccc1 (stereo not drawn)	76*	42*	-4	·	59*	-13	85*	11	80*	38*
COc1ccc(OC)c(-c2nn(-c3ccccc3)cc2C(=O)NC2(C)CCS(=O)(=O)C2)c1 (stereo not drawn)	-8	·	·	·	2	·	·	·	·	·
CCN1CCc2c(OCC(=O)Nc3ccccc3)cccc2C1=O	1	11	-10	-8	2	-11	·	·	·	·
CC1CCCN(CC(O)COc2ccc(S(=O)(=O)N3CCCC3)cc2[N+](=O)[O-])C1 (stereo not drawn)	-17	6	-18	·	7	-4	·	·	·	·
CN1CCN(C(c2ccc(Br)cc2)c2cc(Cl)c3cccnc3c2O)CC1 (stereo not drawn)	-13	7	24	-2	69*	12	121*	88*	76*	43*
COc1ccc(Cl)cc1C(=O)NNC(=S)NC(=O)c1cc(-c2ccccc2)nc2ccccc12	75*	10	2	17	104*	13	114*	96*	102*	87*
CC(=O)Nc1ccc(N2C(=O)c3cccc4c(O)ccc(c34)C2=O)cc1	42	16	61*	25	174*	58*	63*	65*	31	39*
Cc1cc(C(=O)CN2C(=O)C(=O)N(Cc3ccccc3)C2=O)c(C)n1CC1COc2ccccc2O1 (stereo not drawn)	21	12	-8	1	11	20	·	·	·	·
O=C(NC1=NCCS1)c1ccc(Cl)cc1	-7	15	2	10	5	2	·	·	·	·
CN1CCC(=C(c2ccccc2)c2ccc(Br)cc2)CC1	-26	7	-13	·	54*	-22	63*	34*	17	19
COCCN1Cc2cc(C(=O)OC)c3c(c2C1=O)c1cc(OC)ccc1n3S(=O)(=O)c1ccc(C)cc1	-33	·	·	·	2	·	·	·	·	·
CCN(CC)S(=O)(=O)c1ccc(N2CCOCC2)c(NC(=O)c2cc3ccccc3o2)c1	8	·	·	·	16	·	·	·	·	·
Cc1nc(Nc2ccc(C(=O)O)cc2)sc1-c1ccccc1	31	-8	13	18	62*	2	71*	63*	61*	44*
C[C@@H]1CN([C@@H](C)CO)C(=O)c2cc(N(C)C)ccc2O[C@@H]1CN(C)S(C)(=O)=O	8	4	-6	·	2	1	·	·	·	·
CC(=O)Nc1ccc(S(=O)(=O)NCC2CCN(C(=O)C(=O)c3cc4ccccc4o3)CC2)cc1	-2	·	·	·	2	·	·	·	·	·
COc1ccc(CC(N)c2csc(NC(=O)CCc3ccccc3)n2)cc1 (stereo not drawn)	59*	·	·	·	62*	·	31	28*	40	37*
C=CCNC(=O)c1ccc(Cn2cc(C(F)(F)F)ccc2=O)cc1	12	31	-9	-2	1	-12	·	·	·	·
CCC(=O)N1CCC1(C)C(=O)Nc1ccccc1 (stereo not drawn)	5	·	·	·	1	·	·	·	·	·
CC1OC2CC(=O)OC2C2=C1C(=O)c1c(O)cccc1C2=O (stereo not drawn)	58*	·	·	·	64*	·	69*	41*	71*	62*
O=C(Cn1cncn1)N/N=C/c1cccc(Cl)c1	-11	36	-6	-2	5	6	·	·	·	·
SMILES	TAAR1 antagonist	OX1R antag-1	OX1R antag-2	GPR7 antagonist	TAAR1 agonist	CHO parental Ca	TAAR1 ag confirm	Ga16 nonsel ag	TAAR1 desensitize	Ga16 antag count
CCC[N+](CC#CCO)(CC#Cc1ccccc1)CCC	-12	8	11	-2	2	-10	·	·	·	·
Cc1ccc(NS(=O)(=O)c2ccc(C(=O)NCC(c3ccco3)N3CCCCC3)cc2)cc1 (stereo not drawn)	63*	7	-3	·	91*	-4	73*	33*	35	28*
CC1(C)NC(=O)N(CC(=O)OCC(=O)c2ccc(Br)s2)C1=O	-14	8	-7	·	0	-13	·	·	·	·
C=CCCC1CN(Cc2ccc(OC)cc2)S(=O)(=O)c2c(cccc2N2CCCCC2)O1 (stereo not drawn)	-69	·	·	·	8	·	·	·	·	·
CN(C)CCCN(C(=O)c1ccc(S(=O)(=O)N2CCc3ccccc3C2)cc1)c1nc2c(F)cccc2s1	30	2	-13	-3	31	-32	·	·	·	·
CC1(C)CC(=O)C(C(C2=C(O)CC(C)(C)CC2=O)c2ccc(Br)s2)C(=O)C1 (stereo not drawn)	19	10	-19	-5	51*	-17	22	34*	42	27*
CC1CCCN(c2c([N+](=O)[O-])c(=O)oc3ccccc23)C1 (stereo not drawn)	·	6	4	2	·	9	·	4	·	4
O=C(Cc1nnc(NC(=O)Nc2ccccc2)s1)Nc1ccccc1	43	6	9	-14	52*	2	65*	2	70*	8
c1ccc2c(CC3=NCCN3)cccc2c1	74*	9	-10	2	97*	5	95*	10	90*	-1
CC(C)(C)n1nnnc1C(c1ccccc1)N1CCN(CCN2CCOCC2)CC1 (stereo not drawn)	12	·	·	·	2	·	·	·	·	·
O=S(=O)(c1cccc2ccccc12)N1CCC2CC1c1cc(-c3ccc4c(c3)OCO4)ccc12 (stereo not drawn)	-18	·	·	·	3	·	·	·	·	·
Cc1ccsc1/C=N/NC(=O)Cn1cnc2ccccc21	29	37	-12	-5	56*	-13	61*	2	45	12
